Laboratory results as given in paper PMC12334608 (Nature Communications, 2025).
Substitutions are numbered along the chain they refer to. In names and notes the source's numbering stands. Where two headings read alike, the source gives them in different places.

Experiments:
[1] = target: T1, ACOX-1.1 (Caenorhabditis elegans, UniProt O62140); experiment: Enzyme-coupled kinetic assay, wild-type ACOX-1.1 as purified; assay type: biochemical, C. elegans; settings: for rescue of the time-dependent decrease in enzymatic activity: incubation with FAD plus nucleotide, compared with ATP
T1 sequence (O62140 1-674): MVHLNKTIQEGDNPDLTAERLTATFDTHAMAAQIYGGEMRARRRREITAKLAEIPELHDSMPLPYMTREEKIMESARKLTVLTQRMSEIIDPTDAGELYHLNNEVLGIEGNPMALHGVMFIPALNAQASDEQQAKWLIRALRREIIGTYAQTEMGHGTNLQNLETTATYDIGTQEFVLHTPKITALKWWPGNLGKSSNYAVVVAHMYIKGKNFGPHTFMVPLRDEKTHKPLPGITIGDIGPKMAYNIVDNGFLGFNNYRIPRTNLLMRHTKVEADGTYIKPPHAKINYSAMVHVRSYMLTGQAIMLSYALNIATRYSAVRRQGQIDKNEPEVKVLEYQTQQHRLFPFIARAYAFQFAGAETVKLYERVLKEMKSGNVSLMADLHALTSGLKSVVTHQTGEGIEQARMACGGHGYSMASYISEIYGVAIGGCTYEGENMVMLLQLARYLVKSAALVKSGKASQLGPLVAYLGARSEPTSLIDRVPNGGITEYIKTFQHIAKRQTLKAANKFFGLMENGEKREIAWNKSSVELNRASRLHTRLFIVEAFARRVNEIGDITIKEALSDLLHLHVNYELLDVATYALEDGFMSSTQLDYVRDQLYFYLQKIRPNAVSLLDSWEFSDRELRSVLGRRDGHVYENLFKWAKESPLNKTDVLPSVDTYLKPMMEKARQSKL

[2] = target: T2, apo ACOX-1.1 (Caenorhabditis elegans, UniProt O62140); experiment: Enzyme-coupled kinetic assay, wild-type apo ACOX-1.1; assay type: biochemical, C. elegans
T2 sequence (O62140 1-674): T1 sequence (O62140 1-674)

[3] = target: T1, ACOX-1.1; experiment: FAD koff rate by fluorescence polarization; assay type: binding, C. elegans; settings: read-out: koff of FAD
Procedure, shortened: (§1)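 FAD-bound, non-dialyzed enzyme at 5 μM was run in triplicate. FAD fluorescence anisotropy was recorded in polarization mode on a plate reader over 1 h, with 5 μM FAD alone as the gain/focus control. koff was obtained by fitting to a dissociation kinetics equation. Preparations were 46% (wild type) and 66% (E434A) FAD-bound per dimer.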

[4] = test system: ACOX-1.1(E434A); experiment: FAD koff rate by fluorescence polarization; assay type: binding, C. elegans
Procedure, shortened: as §1

[5] = target: T2, apo ACOX-1.1; experiment: FAD and ATP dissociation constants by fluorescence polarization; assay type: binding, C. elegans
[6] = target: T3, ACOX-1.1(R343Q) (Caenorhabditis elegans, UniProt O62140, R343Q); experiment: Enzyme-coupled kinetic assay, ACOX-1.1; assay type: biochemical, C. elegans
T3 sequence (O62140 1-674 R343Q): T1 sequence (O62140 1-674) with R343Q

[7] = target: T4, ACOX-1.1(R343A) (Caenorhabditis elegans, UniProt O62140, R343A); experiment: Enzyme-coupled kinetic assay, ACOX-1.1; assay type: biochemical, C. elegans
T4 sequence (O62140 1-674 R343A): T1 sequence (O62140 1-674) with R343A

[8] = target: the molecule itself; experiment: SEC

Nc1ncnc2c1ncn2[C@H]1C[C@H](O)[C@@H](COP(=O)(O)OP(=O)(O)OP(=O)(O)O)O1 [deoxy-ATP]
rescue of the time-dependent decrease in enzymatic activity [1]: None of these nucleotides are able to rescue the time-dependent decrease in enzymatic activity as well as ATP

Nc1ncnc2c1ncn2[C@@H]1O[C@H](COP(=O)(O)O)[C@@H](O)[C@H]1O [AMP]
rescue of the time-dependent decrease in enzymatic activity [1]: None of these nucleotides are able to rescue the time-dependent decrease in enzymatic activity as well as ATP

Nc1ncnc2c1ncn2[C@@H]1O[C@H](COP(=O)(O)OP(=O)(O)O)[C@@H](O)[C@H]1O [ADP]
rescue of the time-dependent decrease in enzymatic activity [1]: None of these nucleotides are able to rescue the time-dependent decrease in enzymatic activity as well as ATP

Cc1cc2nc3c(=O)[nH]c(=O)nc-3n(C[C@H](O)[C@H](O)[C@H](O)COP(=O)(O)OP(=O)(O)OC[C@H]3O[C@@H](n4cnc5c(N)ncnc54)[C@H](O)[C@@H]3O)c2cc1C [FAD]
FAD needed to obtain a similar amount of rescue with FAD alone ([1]; no ATP): at least 100 μM
EC50 ([2]; EC50 for FAD (high-affinity site), 350 μM ATP, 95% CI: 358–476 nM): 0.385 µM
EC50 ([2]; lower EC50 for FAD, absence of ATP, 95% CI: 6.1–27.5 μM): 13 µM
EC50 ([2]; read-out: EC50 for FAD (low-affinity site), estimated, 350 μM ATP, 95% CI: 74–203 μM): 177 µM
koff [3]: 0.000536 s⁻¹
time in which about half of the bound FAD is lost ([4]; ACOX-1.1(E434A)): about half of the bound FAD is lost in an hour
koff of FAD ([4]; catalytic mutant ACOX-1.1(E434A), 5 μM): 0.0002 s⁻¹
Kd ([5]; KD of ACOX-1.1 for FAD, in the presence of ATP (350 μM)): ~0.45 µM
KD of ACOX-1.1 for FAD ([5]; in the absence of ATP): could not be measured because it is too high
EC50 [6]: > 1000 µM
EC50 [7]: > 1000 µM

Nc1nc2c(ncn2[C@@H]2O[C@H](COP(=O)(O)OP(=O)(O)OP(=O)(O)O)[C@@H](O)[C@H]2O)c(=O)[nH]1 [GTP]
rescue of the time-dependent decrease in enzymatic activity [1]: None of these nucleotides are able to rescue the time-dependent decrease in enzymatic activity as well as ATP

B1: ACOX-1.1(H396G) (enzyme, C. elegans, UniProt O62140 1-674, looked up)
chain: T1 sequence (O62140 1-674) with H396G
stoichiometry N [8]: 2

B2: ACOX-1.1(R536E) (enzyme, C. elegans, UniProt O62140 1-674, looked up)
chain: T1 sequence (O62140 1-674) with R536E
stoichiometry N [8]: 2
